# Source: publication PMC7104901 (Diabetes Technology & Therapeutics, 2020)
# Key:
# Format in all cases: in vivo, human
# [1] = system: subjects with type 1 diabetes; assay: Euglycemic clamp pharmacodynamics; conditions: for Clamp stopped prematurely due to BG reaching threshold (≥200 mg/dL for 30 min): number of subjects after 0.3 U/kg single dose; for GIR-AUC0–12h treatment ratio, point estimate (90% CI): 0.3 U/kg single dose, euglycemic clamp
# Summary of the method: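 Randomized, double-blind, 3-period crossover in adult males with T1D; fasted single 0.3 U/kg subcutaneous dose after basal-insulin washout (≥48 h), glulisine stopped ≥10 min predose, BG stable ≥1 h without glucose. A Biostator tracked arterialized venous BG and GIR continuously for 12 h, calibrated every 30 min. Stopped early if BG exceeded 200 mg/dL without glucose for 30 min. Weight-standardized GIR-AUC0–12h given as ratio of geometric means (90% CI).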
# [2] = Plasma insulin aspart pharmacokinetics after single subcutaneous dose; conditions: linear mixed effects model, 0.3 U/kg single dose
# Summary of the method: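 Adults with type 1 diabetes, off basal insulin ≥48 h and fasted overnight, clamped at blood glucose 100 mg/dL before subcutaneous dosing. Plasma was separated within 20 min and stored at −60 to −80°C. Samples were assayed by LC-MS/MS (100–8000 pg/mL, LLOQ 100 pg/mL) and censored at any rescue insulin. AUCs used the log-linear trapezoidal rule. Log-parameters were analysed by mixed model and back-transformed with 90% CI.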
# [3] = system: subjects with type 1 diabetes; assay: Safety and tolerability; conditions: single 0.3 U/kg dose
# Summary of the method: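 Adult males with T1D each got a fasted single subcutaneous 0.3 U/kg dose per period in a double-blind 3-period crossover under 12 h euglycemic clamp. Safety was assessed by 12-lead ECG, vital signs, routine laboratory tests, physical examination, adverse event reporting and injection-site reaction assessment. Treatment-emergent events were counted as subjects reporting per treatment.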
# [4] = ratio of geometric means vs. NN-Asp-EU
# [5] = ratio of geometric means vs. NN-Asp-US
Substance,Clamp stopped prematurely due to BG reaching threshold (≥200 mg/dL for 30 min) [1],"GIR-AUC0–12h treatment ratio, point estimate (90% CI) [1, 4]","INS-AUCinf treatment ratio, point estimate (90% CI) [2, 4]","INS-AUClast treatment ratio, point estimate (90% CI) [2, 4]","INS-Cmax treatment ratio, point estimate (90% CI) [2, 4]","GIR-AUC0–12h treatment ratio, point estimate (90% CI) [1, 5]",Tolerability [3],"INS-AUCinf treatment ratio, point estimate (90% CI) [2, 5]","INS-AUClast treatment ratio, point estimate (90% CI) [2, 5]","INS-Cmax treatment ratio, point estimate (90% CI) [2, 5]"
insulin aspart [NN-Asp-EU],15 subjects,–,–,–,–,–,–,–,–,–
insulin aspart [NN-Asp-US],18 subjects,0.97 (0.90–1.05),1.00 (0.95–1.04),1.00 (0.95–1.05),1.04 (0.96–1.12),–,–,–,–,–
insulin aspart [SAR-Asp],17 subjects,0.96 (0.89–1.04),0.92 (0.88–0.96),0.93 (0.88–0.97),0.97 (0.90–1.05),0.99 (0.91–1.07),well tolerated,0.92 (0.88–0.96),0.93 (0.89–0.98),0.93 (0.87–1.01)
